Measurements published in ChEMBL document CHEMBL3603803, “Design and synthesis of dithiocarbamate linked β-carboline derivatives: DNA topoisomerase II inhibition with DNA binding and apoptosis inducing ability” (Bioorg Med Chem, 2015).
Activity calls are given as the source filed them. No cut-off for these calls is given here.

Columns and labels:
DU-145 [1] = experiment: Induction of apoptosis in human DU145 cells assessed as early apoptotic cells at 0.5 uM after 48 hrs by annexin V-FITC/propidium iodide staining-based flow cytometric analysis (reference value: 0.43%); format: functional
DU-145 [2] = experiment: Induction of apoptosis in human DU145 cells assessed as necrotic cells at 1 uM after 48 hrs by annexin V-FITC/propidium iodide staining-based flow cytometric analysis (reference value: 0.1%); format: functional
DU-145 [3] = experiment: Cell cycle arrest in human DU145 cells assessed as accumulation at S phase at 1 uM after 48 hrs by propidium iodide staining-based flow cytometric analysis (reference value: 4.02%); format: functional
DU-145 [4] = experiment: Induction of apoptosis in human DU145 cells assessed as DNA fragmented cells at 0.5 uM after 48 hrs by Hoechst 33258 staining-based confocal microscopic analysis; format: functional, cell-based
In short: (§1)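 Hoechst H33258 staining of treated DU-145 cells at 0.5 µM; apoptotic cells (apoptotic bodies, condensation, nuclear fragmentation) counted by manual field quantification under the microscope, compared with control.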

DU-145 [5] = experiment: Induction of apoptosis in human DU145 cells assessed as wrinkled cells at 0.5 uM after 48 hrs by Hoechst 33258 staining-based confocal microscopic analysis; format: functional, cell-based; in short: as §1
Calf thymus DNA [6] = experiment: Stabilization of calf thymus DNA at 1:1 DNA to compound molar ratio by CD spectroscopic analysis; format: nucleic-acid assay; conditions: Bos taurus
In short: (§2)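 CD spectra of CT-DNA with compound added at 10 µM to equal CT-DNA concentration (1:1), then raised to 1:2 DNA:ligand; positive band at 275 nm monitored.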

HeLa = experiment: Cytotoxicity against human HeLa cells after 48 hrs by MTT assay; format: functional, cell-based
In short: (§3)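 Human cancer cell lines (A549 lung, MCF-7 breast, DU-145 prostate, HeLa cervical) exposed to compounds for 48 h; 50% inhibitory concentration derived, average of three individual experiments; doxorubicin reference agent.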

A549 = experiment: Cytotoxicity against human A549 cells after 48 hrs by MTT assay; format: functional, cell-based; conditions: A549, 48 h; in short: as §3
DU-145 [7] = experiment: Cell cycle arrest in human DU145 cells assessed as accumulation at subG1 phase at 0.5 uM after 48 hrs by propidium iodide staining-based flow cytometric analysis (reference value: 6.52%); format: functional
DU-145 [8] = experiment: Induction of apoptosis in human DU145 cells assessed as viable cells at 0.5 uM after 48 hrs by annexin V-FITC/propidium iodide staining-based flow cytometric analysis (reference value: 97.95%); format: functional; conditions: DU-145, 48 h, read-out: Activity
DU-145 [9] = experiment: Induction of apoptosis in human DU145 cells assessed as necrotic cells at 0.5 uM after 48 hrs by annexin V-FITC/propidium iodide staining-based flow cytometric analysis (reference value: 0.1%); format: functional
DU-145 [10] = experiment: Induction of apoptosis in human DU145 cells assessed as late apoptotic cells at 0.5 uM after 48 hrs by annexin V-FITC/propidium iodide staining-based flow cytometric analysis (reference value: 1.52%); format: functional
DU-145 [11] = experiment: Induction of apoptosis in human DU145 cells assessed as late apoptotic cells at 1 uM after 48 hrs by annexin V-FITC/propidium iodide staining-based flow cytometric analysis (reference value: 1.52%); format: functional
DU-145 [12] = experiment: Cytotoxicity against human DU145 cells after 48 hrs by MTT assay; format: functional, cell-based; conditions: DU-145, 48 h; in short: as §3
DU-145 [13] = experiment: Cell cycle arrest in human DU145 cells assessed as accumulation at G2/M phase at 0.5 uM after 48 hrs by propidium iodide staining-based flow cytometric analysis (reference value: 1.97%); format: functional
MCF7 = experiment: Cytotoxicity against human MCF7 cells after 48 hrs by MTT assay; format: functional, cell-based; conditions: MCF7, 48 h; in short: as §3
Calf thymus DNA [14] = experiment: Stabilization of calf thymus DNA at 1:2 DNA to compound molar ratio by CD spectroscopic analysis; format: nucleic-acid assay; conditions: Bos taurus; in short: as §2
Calf thymus DNA [15] = experiment: Binding affinity to calf thymus DNA surface at 1 uM by UV-vis spectrophotometric analysis; format: nucleic-acid assay; conditions: Bos taurus
DU-145 [16] = experiment: Cell cycle arrest in human DU145 cells assessed as accumulation at G0/G1 phase at 1 uM after 48 hrs by propidium iodide staining-based flow cytometric analysis (reference value: 85.94%); format: functional
Calf thymus DNA [17] = experiment: Induction of DNA intercalation of calf thymus DNA at 1 uM by UV-vis spectrophotometric analysis; format: nucleic-acid assay; conditions: Bos taurus
Calf thymus DNA [18] = experiment: Induction of DNA intercalation of calf thymus DNA at 10 uM by spectrofluorimetric analysis; format: nucleic-acid assay; conditions: Bos taurus
In short: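 Fluorescence titration: CT-DNA added to compound solution and quenching of compound emission peak monitored (617 or 567 nm, depending on compound).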

DU-145 [19] = experiment: Cell cycle arrest in human DU145 cells assessed as accumulation at S phase at 0.5 uM after 48 hrs by propidium iodide staining-based flow cytometric analysis (reference value: 4.02%); format: functional
DU-145 [20] = experiment: Cell cycle arrest in human DU145 cells assessed as accumulation at G2/M phase at 1 uM after 48 hrs by propidium iodide staining-based flow cytometric analysis (reference value: 1.97%); format: functional
DU-145 [21] = experiment: Cell cycle arrest in human DU145 cells assessed as accumulation at G0/G1 phase at 0.5 uM after 48 hrs by propidium iodide staining-based flow cytometric analysis (reference value: 85.94%); format: functional
DU-145 [22] = experiment: Induction of apoptosis in human DU145 cells assessed as viable cells at 1 uM after 48 hrs by annexin V-FITC/propidium iodide staining-based flow cytometric analysis (reference value: 97.95%); format: functional; conditions: DU-145, 48 h, read-out: Activity
DU-145 [23] = experiment: Induction of apoptosis in human DU145 cells assessed as early apoptotic cells at 1 uM after 48 hrs by annexin V-FITC/propidium iodide staining-based flow cytometric analysis (reference value: 0.43%); format: functional
[24] = target: T1, DNA topoisomerase II (Homo sapiens) (UniProt P11388+Q02880); experiment: Interfacial poisoning activity at DNA-topoisomerase 2 (unknown origin) using catenated kDNA as substrate assessed as linear DNA formation at 1 to 100 uM after 30 mins by agarose gel electrophoresis; format: protein assay
In short: (§4)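 Catenated DNA incubated with topo II and compound at 1, 10 and 100 µM; gel products scored for linear DNA (poison type) versus nicked circular/relaxed DNA retained in wells (catalytic inhibitor type); etoposide at 1, 10, 100 µM as control.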

DU-145 [25] = experiment: Cell cycle arrest in human DU145 cells assessed as accumulation at subG1 phase at 1 uM after 48 hrs by propidium iodide staining-based flow cytometric analysis (reference value: 6.52%); format: functional
[26] = target: T1, DNA topoisomerase II (Homo sapiens); experiment: Inhibition of DNA-topoisomerase 2 catalytic activity (unknown origin) using catenated kDNA as substrate assessed as formation of nicked circular and relaxed DNA at 1 to 100 uM after 30 mins by agarose gel electrophoresis; format: protein assay; in short: as §4

Row | SMILES | Activity (DU-145 [1]) [%] | Activity (DU-145 [2]) [%] | Activity (DU-145 [3]) [%] | Activity (DU-145 [4]) | Activity (DU-145 [5]) | Activity (Calf thymus DNA [6]) | IC50 (HeLa) [nM] | IC50 (A549) [nM] | Activity (DU-145 [7]) [%] | viability at 0.5 µM (DU-145 [8]) [%] | Activity (DU-145 [9]) [%] | Activity (DU-145 [10]) [%] | Activity (DU-145 [11]) [%] | IC50 (DU-145 [12]) [nM] | Activity (DU-145 [13]) [%] | IC50 (MCF7) [nM] | Activity (Calf thymus DNA [14]) | Activity (Calf thymus DNA [15]) | Activity (DU-145 [16]) [%] | Activity (Calf thymus DNA [17]) | other results
1 | CSC(=S)NCc1cc2c3ccccc3n(C)c2c(-c2ccc(C(F)(F)F)cc2)n1 | 3.82 | 1.65 | 5.31 | Active | Active | Active | 1470 | 3540 | 10.12 | 81.5 | 0.93 | 13.7 | 21.19 | 790 | 3.73 | 1090 | Active | Active | 70.81 | Active | Activity (Calf thymus DNA [18]): Active; Activity (DU-145 [19]): 5.18%; Activity (DU-145 [20]): 5.36%; Activity (DU-145 [21]): 78.9%; viability at 1 µM (DU-145 [22]): 75%; Activity (DU-145 [23]): 2.18%; Activity [24]: Active; Activity (DU-145 [25]): 18.6%
2 | CSC(=S)NCc1cc2c([nH]c3ccccc32)c(-c2ccc(F)cc2)n1 | 1.07 | 0.96 | 3.34 | Active | Active | Active | 3460 | 4360 | 7.34 | 94.6 | 0.14 | 4.17 | 14.68 | 1340 | 1.98 | 2450 | Active | Active | 75.52 | Active | inhibition [26]: Active; Activity (Calf thymus DNA [18]): Active; Activity (DU-145 [19]): 3.36%; Activity (DU-145 [20]): 2.33%; Activity (DU-145 [21]): 84.83%; viability at 1 µM (DU-145 [22]): 80%; Activity (DU-145 [23]): 4.4%; Activity (DU-145 [25]): 15.61%
